Tests used:
[1] = system: Plasma; assay: Drug metabolism in Sprague-Dawley rat assessed as tizoxanide-glucuronide formation in plasma at 30 mg/kg, po administered as single dose measured after 5 mins; format: ADME, organism-based; conditions: in vivo
Method in brief: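 Plasma tizoxanide and tizoxanide glucuronide were measured and PK parameters derived. AUCs were dose-corrected to 30 mg/kg for bioavailability.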

[2] = system: Rattus norvegicus; assay: Elimination half life in Sprague-Dawley rat assessed as Tizoxanide level at 28 mg/kg, po; format: ADME, organism-based; conditions: in vivo
[3] = system: Rattus norvegicus; assay: Cmax in Sprague-Dawley rat assessed as Tizoxanide level in plasma at 30 mg/kg, po administered as single dose; format: ADME, organism-based; set-up: dose 30 mg/kg, route oral; conditions: in vivo
Method in brief: (§1)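 Rats in groups of three received one compound as a single oral dose (30 mg/kg) or a single intravenous injection (6 mg/kg), with four compounds studied separately. Serial blood samples were drawn at 5, 10, 15 and 30 min and at 1, 2, 4, 8, 23 and 24 h post-dose. Plasma parent drug and metabolites were quantified and PK parameters were derived.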

[4] = system: Canis familiaris; assay: Toxicity in Beagle dog assessed as effect on urinalysis parameters up to 25 mg/kg, po administered as gelatin capsule once daily for 28 days measured on day 29; format: organism-based, Canis lupus familiaris; conditions: in vivo, 672 h
Method in brief: (§2)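 Sub-acute study in Beagle dogs dosed orally by gelatin capsule at 5, 15 and 25 mg/kg once a day for 28 consecutive days.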

[5] = system: Rattus norvegicus; assay: Neurotoxicity in Sprague-Dawley rat at 100 to 300 mg/kg, po administered via gavage as single dose after 4 to 24 hrs; format: toxicity, organism-based; conditions: in vivo
Method in brief: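 CNS safety study in rats: single oral-gavage doses of 100, 300 or 1000 mg/kg to 3 groups of 10 (5M/5F), with an untreated control group. Clinical signs (activity, abdominal tone, breathing, tremors, pain response) were recorded at 4 and 24 h after dosing, and mortality was noted.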

[6] = system: Rattus norvegicus; assay: Toxicity in Sprague-Dawley rat assessed as hemorrhage in stomach at 30 to 75 mg/kg administered as oral gavage qd for 28 consecutive days measured on day 29 by microscopic method; format: organism-based; conditions: in vivo
Method in brief: (§3)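 Sub-acute study in Sprague-Dawley rats: 10, 30 or 75 mg/kg given orally once a day for 28 consecutive days as a yellow suspension. There were 4 groups of up to 30 rats each (15M/15F), including a control. Body weight, clinical observations and terminal findings were assessed.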

[7] = system: Canis familiaris; assay: Toxicity in Beagle dog up to 25 mg/kg, po administered as gelatin capsule once daily for 28 days measured on day 29 followed by two weeks of recovery period; format: organism-based, Canis lupus familiaris; conditions: in vivo, 672 h; method in brief: as §2
[8] = system: Rattus norvegicus; assay: Toxicity in Sprague-Dawley rat assessed as body weight gain at 75 mg/kg administered as oral gavage qd for 28 consecutive days measured during last 2 weeks of dosing relative to control; format: organism-based; conditions: in vivo, 336 h
Method in brief: (§4)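 Sub-acute study in Sprague-Dawley rats dosed orally with a suspension at 10, 30 and 75 mg/kg once daily for 28 consecutive days. Four groups of up to 30 rats each (15M/15F).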

[9] = system: Rattus norvegicus; assay: Toxicity in Sprague-Dawley rat assessed as hemorrhage in duodenum at 75 mg/kg administered as oral gavage qd for 28 consecutive days followed by 2 weeks recovery period by microscopic method; format: organism-based; conditions: in vivo, 336 h; method in brief: as §4
[10] = system: Canis familiaris; assay: Drug metabolism in Beagle dog assessed as tizoxanide-glucuronide level in plasma administered orally as gelatin capsule once daily for 28 days measured on day 1 and 29; format: ADME, Canis lupus familiaris; conditions: po, 672 h
Method in brief: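 Beagle dogs received the drug orally in a single gelatin capsule at 5, 15 or 25 mg/kg once daily for 28 consecutive days in a sub-acute toxicity study assessing systemic exposure.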

[11] = system: Rattus norvegicus; assay: Toxicity in Sprague-Dawley rat assessed as erosions in stomach at 30 to 75 mg/kg administered as oral gavage qd for 28 consecutive days measured on day 29 by microscopic method; format: organism-based; conditions: in vivo; method in brief: as §3
[12] = system: Rattus norvegicus; assay: Cmax in Sprague-Dawley rat assessed as Tizoxanide-glucuronide level in plasma at 6 mg/kg, iv administered as single dose; format: ADME, organism-based; set-up: dose 6 mg/kg, route intravenous; conditions: in vivo; method in brief: as §1
[13] = system: Rattus norvegicus; assay: Toxicity in Sprague-Dawley rat assessed as effect on respiratory rate by measuring minute volume dose at 1000 mg/kg administered as single dose via oral gavage; format: organism-based; conditions: in vivo
Method in brief: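 Conscious rats in three groups of six (3M/3F) got single oral gavage doses of 100, 300 or 1000 mg/kg, with an untreated control group. Respiratory rate (breaths per minute), tidal volume and minute volume were recorded.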

[14] = system: Rattus norvegicus; assay: Toxicity in Sprague-Dawley rat assessed as epithelial hyperplasia in stomach at 75 mg/kg administered as oral gavage qd for 28 consecutive days followed by 2 weeks recovery period by microscopic method; format: organism-based; conditions: in vivo, 336 h; method in brief: as §4
[15] = system: Rattus norvegicus; assay: Toxicity in Sprague-Dawley rat assessed as mucosal hyperplasia in duodenum at 75 mg/kg administered as oral gavage qd for 28 consecutive days followed by 2 weeks recovery period by microscopic method; format: organism-based; conditions: in vivo, 336 h
Method in brief: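 Sub-acute oral toxicity study in Sprague-Dawley rats. The drug was given once daily for 28 consecutive days at 10, 30 or 75 mg/kg, formulated as a suspension. There were 4 groups of up to 30 rats each (15 male, 15 female). The study evaluated systemic exposure to the drug.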

[16] = system: Rattus norvegicus; assay: Toxicity in Sprague-Dawley rat administered via oral gavage qd for 28 consecutive days; conditions: in vivo; method in brief: as §3
[17] = system: Rattus norvegicus; assay: Neurotoxicity in Sprague-Dawley rat assessed as tremors at 1000 mg/kg administered as single dose via oral gavage after 4 to 24 hrs; format: toxicity, organism-based; conditions: in vivo
Method in brief: (§5)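 Three groups of 10 rats (5M/5F) received a single dose by oral gavage of 100, 300 or 1000 mg/kg, and an untreated group served as control. Clinical signs of CNS effects were recorded at 4 and 24 h after treatment.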

[18] = system: Rattus norvegicus; assay: Cmax in Sprague-Dawley rat assessed as tizoxanide-glucuronide level in plasma at 30 mg/kg, po administered as single dose; format: ADME, organism-based; set-up: dose 30 mg/kg, route oral; conditions: in vivo; method in brief: as §1
[19] = system: Rattus norvegicus; assay: Toxicity in Sprague-Dawley rat assessed as decrease in absolute kidney weight at 75 mg/kg administered as oral gavage qd for 28 consecutive days measured on day 29; format: organism-based; conditions: in vivo; method in brief: as §4
[20] = system: Rattus norvegicus; assay: Toxicity in Sprague-Dawley rat assessed as eosinophilic cytoplasmic bodies in leukocytes of duodenum at 75 mg/kg administered as oral gavage qd for 28 consecutive days measured on day 29 by microscopic method; format: organism-based; conditions: in vivo; method in brief: as §4
[21] = system: Plasma; assay: Drug metabolism in Sprague-Dawley rat assessed as tizoxanide level in plasma administered via oral gavage qd for 28 consecutive days; format: ADME
Method in brief: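 In a sub-acute study, Sprague-Dawley rats were dosed once daily for 28 consecutive days at 10, 30 or 75 mg/kg, given as a yellow suspension. There were four groups of up to 30 rats each (15M/15F) to assess systemic exposure.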

[22] = system: Rattus norvegicus; assay: Neurotoxicity in Sprague-Dawley rat assessed as labored breathing at 1000 mg/kg administered as single dose via oral gavage after 4 to 24 hrs; format: toxicity, organism-based; conditions: in vivo; method in brief: as §5
[23] = system: Rattus norvegicus; assay: Toxicity in Sprague-Dawley rat assessed as decrease in serum sodium level at 10 to 75 mg/kg administered as oral gavage qd for 28 consecutive days followed by 2 weeks recovery period measured on day 43; format: organism-based; conditions: in vivo, 336 h; method in brief: as §4
[24] = system: Rattus norvegicus; assay: Neurotoxicity in Sprague-Dawley rat assessed as decrease in pain response at 1000 mg/kg administered as single dose via oral gavage after 4 to 24 hrs; format: toxicity, organism-based; conditions: in vivo; method in brief: as §5
[25] = system: Rattus norvegicus; assay: Toxicity in Sprague-Dawley rat assessed as effect on tidal volume at 100 to 1000 mg/kg administered as single dose via oral gavage; format: organism-based; conditions: in vivo
Method in brief: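 Respiratory safety study: conscious rats, 3 groups of 6 (3M/3F), given single oral-gavage doses of 100, 300 or 1000 mg/kg, with an untreated control group. Respiratory rate (breaths per minute), tidal volume and minute volume were recorded, and mortality was noted.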

## CC(C)(C)[C@H](N)C(=O)Oc1ccccc1C(=O)Nc1ncc([N+](=O)[O-])s1.Cl
[1]
  Drug metabolism: Metabolite_Detected
[2]
  beta t1/2: 33 min
[3]
  Cmax: 6190 ng/mL
[4]
  Activity: Non-Toxic
[5]
  Activity: Non-Toxic
[6]
  Activity: Toxic
[7]
  Activity: Non-Toxic
[8]
  Activity: 4 to 5%
[9]
  Activity: Non-Toxic
[10]
  Drug metabolism: Dose-dependent effect
[11]
  Activity: Toxic
[12]
  Cmax: 7890 ng/mL
[13]
  Activity: Toxic
[14]
  Activity: Non-Toxic
[15]
  Activity: Non-Toxic
[16]
  NOAEL: 10 mg/kg
[17]
  Activity: Toxic
[18]
  Cmax: 18600 ng/mL
[19]
  Activity: Toxic
[20]
  Activity: Toxic
[21]
  Drug metabolism: Dose-dependent effect
[22]
  Activity: Toxic
[23]
  Activity: Toxic
[24]
  Activity: Toxic
[25]
  Activity: Toxic
